Kir21 inh: blocks the mouse Kir2.1 inward-rectifier potassium channel; P35561; HEK293-Kir2.1, FluxOR thallium flux fluorescence; active compounds read low; B-score at 10 µM; 310,000 compounds, 0.85% hits;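 active means fluorescence ratio B-score at or below minus 3 SD of library scores, with starting-brightness B-score within 2 SD, cut at about -4.2 in these data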;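 further: channel flux triggered by added potassium and thallium sulfate stimulus; B-score of peak minus minimum fluorescence over baseline after thallium stimulus; more negative B-score means stronger Kir2.1 block with less thallium influx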
KCNQ1 act: potentiators or activators of human KCNQ1 potassium channel; B-score at 10 µM; 310,000 compounds, 0.35% hits; AID 2648; P51787; CHO-K1 KCNQ1, thallium flux FluxOR fluorescence; active compounds read high;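 active means fluorescence ratio B-score, a plate-corrected score, at least three library SD, with initial intensity B-score within 5 SD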
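assay system = KCNQ1-transfected CHO-K1 cells | medium = assay buffer with matched DMSO | probe or stimulus = depolarizing K+/Tl+ stimulus, K2SO4 and Tl2SO4 each 12.5 mM in 5x stock | dosing = single dose | incubation = dye 90 min, compound 20 min, room temperature | detection = kinetic FluxOR fluorescence, 10 s baseline plus 110 s post-stimulus | evaluation = ratio B score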
KCNQ1 block: human KCNQ1 channel inhibition | P51787 | CHO-K1 KCNQ1, FluxOR thallium flux fluorescence; active compounds read high | B-score at 10 µM | 310,000 compounds, 1.3% hits | AID 2642;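 active means compounds whose thallium flux B-score, printed positive for inhibition, exceeds three library SD while starting fluorescence stays within three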;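 further: channel opened by potassium depolarization with thallium stimulus after 20 min compound exposure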
KCNK9 block: inhibitors of human KCNK9 two-pore domain potassium channel | Q9NPC2 | HEK293 KCNK9, FluxOR thallium flux fluorescence; active compounds read low | B-score at 10 µM | 310,000 compounds, 1.2% hits | AID 488922;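 active means ratio B-score over 3 SD below the library mean, with starting fluorescence within 5 SD of its mean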;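 further: negative B-score means less thallium flux so channel inhibition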
Target sequence (Q9NPC2 whole entry, looked up, the tested form may be a part): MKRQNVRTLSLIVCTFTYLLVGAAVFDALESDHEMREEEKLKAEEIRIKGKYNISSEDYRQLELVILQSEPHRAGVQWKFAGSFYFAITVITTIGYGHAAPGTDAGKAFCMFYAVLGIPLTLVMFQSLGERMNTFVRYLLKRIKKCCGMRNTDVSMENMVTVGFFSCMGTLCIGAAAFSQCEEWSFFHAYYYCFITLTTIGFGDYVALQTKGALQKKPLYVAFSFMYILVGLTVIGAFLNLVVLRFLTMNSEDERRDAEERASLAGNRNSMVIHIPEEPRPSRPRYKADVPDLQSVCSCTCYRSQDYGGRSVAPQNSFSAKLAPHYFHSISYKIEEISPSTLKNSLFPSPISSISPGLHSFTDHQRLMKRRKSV
KCNK3 inh: human KCNK3 channel inhibition, primary screen; 340,000 compounds, 0.84% hits; B-score at 10 µM; O14649; CHO-KCNK3 thallium flux, FluxOR fluorescence; active compounds read low;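 active means B-score under library mean minus 4 SD, starting fluorescence ratio at most library mean plus 5 SD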;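 further: more negative B-score means stronger inhibition of thallium flux through KCNK3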
hERG rescue: compounds protecting human hERG from proarrhythmic drug block. 310,000 compounds, 0.51% hits. Q12809. CHO-hERG, FluxOR thallium flux, dofetilide IC70 present. AID 1511. activation (rescue from dofetilide block), less the hit threshold, % at 10 µM;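 active means activation above the mean of controls blocked by dofetilide plus 5 SD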;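 further: thallium influx through hERG after potassium depolarization seen as dye fluorescence rise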
KCNK9 inh conf: confirmation of human KCNK9 potassium channel inhibitors. AID 492992. HEK293 KCNK9 cells, FluxOR thallium flux fluorescence. 4,900 compounds, 43% hits. shares compounds with KCNK9 block. inhibition, % at 10 µM;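 active means thallium signal inhibited by more than 5 SD of the compound-free buffer control wells, on both duplicate plates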
Kir21 sel: selectivity of KCNK9 modulators against mouse Kir2.1. shares compounds with KCNK9 block. Kir2.1 cells, FluxOR thallium flux fluorescence. inhibition, % at 10 µM. 4,900 compounds, 4% hits. AID 492993;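 active means thallium signal drop more than 5 SD beyond the mean of the no-compound control wells, seen in both duplicate plates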;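 further: signal is fluorescence rise after thallium addition divided by baseline fluorescence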
KCNK9 uninduced: second counter-screen for KCNK9 modulators: effect in non-induced cells; shares compounds with KCNK9 block; non-induced KCNK9-HEK293, FluxOR thallium flux; inhibition, % at 10 µM; 4,900 compounds, 40% hits;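 active means thallium signal drop beyond 5 SD of the untreated control mean, on both duplicate plates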
Hits are given with their value; - = inactive; . = not tested or not shown. The list is not random: actives were taken first. Their share in the collection is about 3.7%.

SMILES	Kir21 inh	KCNQ1 act	KCNQ1 block	KCNK9 block	KCNK3 inh	hERG rescue	KCNK9 inh conf	Kir21 sel	KCNK9 uninduced
Cc1c(S(=O)(=O)c2ccccn2)c(N)n(Cc2cccc(Cl)c2)c1C	-	-	-	-	-	-	.	.	.
COc1cccc(C(=O)NCCS(=O)(=O)NCc2ccc(Cl)cc2)c1	-	-	-	-	-	-	.	.	.
Cc1cc(C(=O)CSc2ccc(F)cc2)cc(C)c1OC(=S)N(C)C	-	-	-	-	-	-	-	-	32%
COc1cc([N+](=O)[O-])ccc1NC(=S)NNC(=O)c1ccc2c(c1)OCO2	-	-	10	-	-	-	-	-	-
O=C(NCc1nnc(SCC(=O)N2CCCC2)o1)c1ccccc1	-	-	-	-	-	-	.	.	.
Cc1ccc(C)c(NS(=O)(=O)c2ccccc2C)c1	-	-	-	-	-	-	.	.	.
CC1CC(C)CN(c2ccc(C(=O)NCc3ccc4c(c3)OCO4)cc2[N+](=O)[O-])C1 (centres undefined)	-	-	-	-8.48	-	-	43.0%	-	-
Cc1ccc2c(c1)N(CC(=O)NCCc1ccccc1)C(=O)c1cccnc1O2	-	-	-	-	-	-	-	-	-
CC(C)=CCSc1nnc([C@@H](NC(=O)OC(C)(C)C)C(C)C)o1	-	-	-	-	-	-	.	.	.
COc1ccc(C)cc1NC(=O)C(OC(=O)Cn1cnc2c1c(=O)n(C)c(=O)n2C)c1ccccc1 (centres undefined)	-	-	-	-	-	-	.	.	.
O=C(NC1CCCCCC1)c1cc(S(=O)(=O)N2CCC3(CC2)OCCO3)ccc1F	-	-	-	-	-	-	-	-	-
N=c1n(CC(=O)c2ccc(Br)s2)c2ccccc2n1Cc1ccccc1	-	-	-	-10	-	-	52%	-	30%
CN(Cc1ccccc1)C(=O)CSc1nc2c(c(C(F)(F)F)n1)CCc1ccccc1-2	-	-	-	-	-	-	-	-	-
Cc1ccc(-c2[nH]ncc2/C=N/n2c(COc3ccccc3)nc3ccccc3c2=O)cc1	-	-	-	-	-	-	.	.	.
Cc1cc(C)nc(SCC(=O)Nc2nc(-c3ccccc3)c(-c3ccccc3)o2)n1	-	-	-	-	-	-	.	.	.
CCOc1ccccc1NC(=O)CSc1nc(=O)n(CCCN2CCOCC2)c2c1CCCC2	-	-	-	-	-	-	.	.	.
COc1cc(/C=C/c2ccc3cccc(O)c3n2)cc(OC)c1OC	-	-	-	-	-	-	.	.	.
CCOCCCNC(=S)N1CCCN(c2nc3cc(C)ccc3cc2C#N)CC1	-	-	-	-	-	-	-	-	-
O=[N+]([O-])c1nn(-c2ccc3c(c2)OCCO3)n(O)c1=NCCC1=CCCCC1	-	-	-	-	-	-	.	.	.
Cc1ccc(C2NC(c3ccc(C)cc3)C(C)C(=NO)C2C)cc1 (centres undefined)	-	-	-	-	-	-	-	-	-
Cc1nc(SCc2nc3ccccc3[nH]2)c2oc3cc([N+](=O)[O-])ccc3c2n1	.	.	.	.	-	.	.	.	.
COc1ccccc1OCC(=O)NCCSCc1ccc(Cl)cc1	-4.7	-	-	-	-	-	-	-	-
CCN(CC)S(=O)(=O)c1cccc(-c2nnc(SCCOc3ccc(Cl)cc3)o2)c1	-	-	-	-9.96	-	-	48.5%	-	-
Cc1cc(Cl)ccc1C(=O)C1CCCN(C(=O)c2cnsn2)C1 (centres undefined)	-	-	-	-	-	-	-	-	-
CCOC(=O)N/N=C/c1c(C)c(C(=O)c2ccc(F)cc2)n2ccccc12	-	-	-	-11	-	-	-	-	-
SMILES	Kir21 inh	KCNQ1 act	KCNQ1 block	KCNK9 block	KCNK3 inh	hERG rescue	KCNK9 inh conf	Kir21 sel	KCNK9 uninduced
CC(C)CCNC(=O)C12CN(Cc3ccccc3)CC1C(c1ccc([N+](=O)[O-])cc1)=NO2 (centres undefined)	-	-	-	-	-	-	.	.	.
Cc1ccc(S(=O)(=O)Nc2ccc(S(=O)(=O)NCC3CCCO3)cc2)cc1 (centres undefined)	-	-	-	-	-	-	.	.	.
CC(C)c1nc(C(=O)N2CCCC(N3CCN(c4cccc(Cl)c4)CC3)C2)cs1 (centres undefined)	-	-	-	-	-	-	-	-	-
COc1ccccc1CNC(=O)c1cc(-c2ccccc2)nn1CC1CC(c2cccc([N+](=O)[O-])c2)=NO1 (centres undefined)	-	-	-	-8.65	-	-	44.5%	-	30.0%
Cc1onc(-c2ccccc2Cl)c1C(=O)Nc1cccc2cccnc12	-	-	6	-13	-	-	47%	-	45%
CC(C)N(Cc1nc(-c2ccc(Cl)cc2)no1)C(=O)C12CC3CC(CC(C3)C1)C2	-	-	-	-	-	-	-	-	-
CC1CN(CC(=O)Nc2nc(-c3ccc(Cl)cc3)cs2)CC(C)O1 (centres undefined)	-	-	-	-	-	-	.	.	.
O=C1CSC(c2ccc3c(c2)OCO3)N1c1ccc(Oc2ccccc2)cc1 (centres undefined)	-	-	-	-14	-	-	50%	-	-
Cc1cccc2sc(NNC(=O)c3ccc(S(=O)(=O)N4CC(C)CC(C)C4)cc3)nc12 (centres undefined)	-	-	6	-	-	-	-	-	-
COc1ccc(CNC(=O)c2ccc(CS(=O)(=O)c3ccc(Br)cc3)o2)cc1	-	-	-	-	-	-	.	.	.
C=C(C)C1CC=C(CN2CCN(Cc3ccccc3)CC2)CC1 (centres undefined)	-	-	-	-	-	-	-	-	-
Cc1ccc(S(=O)(=O)N(C)CCCC(=O)N2CCCCC2)cc1	-	-	-	-	-	-	.	.	.
[O-][n+]1ccc(C(O)c2ccccc2)cc1 (centres undefined)	-	-	-	-	-	-	.	.	.
Cc1ccccc1C(=O)NC(=S)NCCC1=CCCCC1	-	-	-	-	-	-	-	-	-
COC(=O)c1cc2sccc2n1Cc1nc(-c2ccc(Cl)cc2)oc1C	-	-	-	-	-	-	.	.	.
CCN(CC)C(=O)c1ccc(COc2ccccc2Cl)cc1	-	-	-	-8.7	-	-	36%	-	24%
